Experimental data of several laboratories.
Lines come from different studies, so protocols differ.
Target: Serine/threonine-protein kinase VRK1 (VRK1, Homo sapiens, UniProt Q99986)
Residues used in one study (Q99986 1-396): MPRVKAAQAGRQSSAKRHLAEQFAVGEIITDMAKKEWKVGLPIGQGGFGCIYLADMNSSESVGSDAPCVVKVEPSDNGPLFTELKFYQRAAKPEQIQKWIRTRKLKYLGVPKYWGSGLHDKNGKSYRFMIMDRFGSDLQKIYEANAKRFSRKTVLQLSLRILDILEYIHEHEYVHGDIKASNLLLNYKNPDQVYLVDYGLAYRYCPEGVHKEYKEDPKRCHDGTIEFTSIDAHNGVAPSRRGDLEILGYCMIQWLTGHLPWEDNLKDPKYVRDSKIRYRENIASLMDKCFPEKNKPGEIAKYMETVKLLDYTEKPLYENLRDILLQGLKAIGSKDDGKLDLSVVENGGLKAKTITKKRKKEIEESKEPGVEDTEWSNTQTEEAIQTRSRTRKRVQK

SMILES	effect on	mode	technique	tested at	endpoint	value
CN1CC(Oc2cnc(C#N)cc2-c2ccn3nc(NC(=O)C4CC4)cc3c2)C1	enzyme activity	inhibitor	–	1 µM	inhibition	-1%
Cn1c2c(Cl)c(Cl)ccc2c2cn[nH]c(=O)c21	thermal stability	–	DSF	10 µM	ΔTm	0 °C
O=C(Nc1cnn(-c2csc(C(=O)NC3COC3)c2)c1)Nc1ccccc1Cl	enzyme activity	inhibitor	–	5 µM	remaining activity	109%
N#CC1c2c([nH]c3c(Cl)c(Cl)ccc23)C(=O)NC12CCCCC2 (racemic)	thermal stability	–	DSF	10 µM	ΔTm	0.1 °C
CC(C)(O)[C@H]1CC[C@H](Nc2ccc3ncc(-c4cccc(C(F)(F)F)c4)n3n2)CC1	enzyme activity	inhibitor	–	1 µM	remaining activity	74.9%
CN1CCC2(CC1)NC(=O)c1c(c3ccc(Cl)c(Cl)c3n1C)C2C#N (racemic)	thermal stability	–	DSF	10 µM	ΔTm	0 °C
CC(C)(C)c1nc2c(s1)c1nc(N)ncc1c1ccc(NS(=O)(=O)c3c(F)cccc3F)c(F)c12	enzyme activity	inhibitor	radiometric	1 µM	remaining activity	82%
O=C1Nc2ccc(Cl)cc2C1=Cc1cc(Cl)c(O)c(Cl)c1	cell-free assay	–	–	0.5 µM	remaining signal	80.6%
CC(C)(C)c1nc(-c2cccc(NS(=O)(=O)c3c(F)cccc3F)c2F)c(-c2ccnc(N)n2)s1	enzyme activity	inhibitor	radiometric	1 µM	remaining activity	77%
COc1cc(Cl)c(C(=O)N[C@@H](CN[C@H]2CC[C@@H](N)CC2)Cc2ccc(C#N)cc2)cc1-c1ccc(CN[C@H](C)c2ccc(C)cc2)o1	enzyme activity	inhibitor	–	1 µM	remaining activity	93%
O=C(Nc1cnn(-c2csc(C(=O)NC3COC3)c2)c1)Nc1c(F)cccc1Cl	enzyme activity	inhibitor	–	5 µM	remaining activity	91.9%
